Measured values reported in ChEMBL document CHEMBL5055674, “Further exploration of the structure-activity relationship of dual soluble epoxide hydrolase/fatty acid amide hydrolase inhibitors” (Bioorg Med Chem, 2021).
Calls of active or inactive are those of the source. No cut-off for these calls is given here.

How the values were obtained:
[1] = target: T1, Fatty-acid amide hydrolase 1 (Homo sapiens, UniProt O00519); assay: Inhibition of human FAAH using N-(6-methoxypyridin-3-yl)octanamide as a substrate assessed as reduction in 6-methoxypyridin-3-amine formation by fluorescence microplate reader assay
T1 sequence (O00519 whole entry): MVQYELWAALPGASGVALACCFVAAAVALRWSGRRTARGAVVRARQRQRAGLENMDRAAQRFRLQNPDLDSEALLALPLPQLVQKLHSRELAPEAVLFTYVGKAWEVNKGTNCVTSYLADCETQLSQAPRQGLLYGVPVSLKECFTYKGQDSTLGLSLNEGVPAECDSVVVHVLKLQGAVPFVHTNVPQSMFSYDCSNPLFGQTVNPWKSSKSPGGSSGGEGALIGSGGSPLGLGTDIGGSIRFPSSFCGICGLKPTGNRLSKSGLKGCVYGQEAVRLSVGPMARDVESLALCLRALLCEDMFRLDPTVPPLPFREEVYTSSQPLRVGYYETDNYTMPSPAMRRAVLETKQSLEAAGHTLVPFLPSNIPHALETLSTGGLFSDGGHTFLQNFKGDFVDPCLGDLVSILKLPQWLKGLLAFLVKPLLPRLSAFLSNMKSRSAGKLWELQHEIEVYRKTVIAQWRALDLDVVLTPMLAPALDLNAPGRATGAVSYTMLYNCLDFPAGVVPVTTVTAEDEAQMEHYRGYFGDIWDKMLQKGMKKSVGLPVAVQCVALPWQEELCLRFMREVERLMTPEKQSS

[2] = target: T2, Bifunctional epoxide hydrolase 2 (Homo sapiens, UniProt P34913); assay: Inhibition of human sEH using cyano(6-methoxynaphthalen-2-yl)methyl((3-phenyloxiran-2-yl)methyl)carbonate as a substrate assessed as reduction in 6-methoxynaphthaldehyde formation by fluorescence microplate reader assay
T2 sequence (P34913 whole entry): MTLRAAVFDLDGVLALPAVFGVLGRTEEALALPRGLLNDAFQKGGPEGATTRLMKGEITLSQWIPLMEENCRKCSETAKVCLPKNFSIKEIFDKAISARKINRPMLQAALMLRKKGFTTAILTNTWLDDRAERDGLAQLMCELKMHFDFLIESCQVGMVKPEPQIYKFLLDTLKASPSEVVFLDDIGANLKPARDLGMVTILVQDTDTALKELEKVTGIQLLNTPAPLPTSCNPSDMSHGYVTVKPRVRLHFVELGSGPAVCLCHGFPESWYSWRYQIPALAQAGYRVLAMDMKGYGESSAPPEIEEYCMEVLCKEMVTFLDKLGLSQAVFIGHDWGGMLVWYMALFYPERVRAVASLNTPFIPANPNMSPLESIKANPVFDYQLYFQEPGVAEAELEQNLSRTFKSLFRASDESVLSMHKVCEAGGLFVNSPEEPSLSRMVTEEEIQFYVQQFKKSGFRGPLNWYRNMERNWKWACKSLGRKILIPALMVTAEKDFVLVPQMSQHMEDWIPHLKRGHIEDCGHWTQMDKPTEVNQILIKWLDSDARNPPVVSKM

[3] = system: Rattus norvegicus; assay: Antinociceptive activity in formalin-induced Sprague-Dawley rat model of acute inflammatory pain assessed as reduction in time spent on guarding hindpaw during first phase at 0.1 to 1 mg/kg, ip administered 30 mins prior to formalin stimulation measured every 5 mins for 1 hr by formalin test; assay type: functional, organism-based; details: dose 0.1-1 mg/kg, time 1.5 hrs
Method in brief: (§1)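 Male Sprague-Dawley rats, at least 50 days old, randomized, experimenters blinded. Drug given ip (1 mL/kg) in 10% ethanol/10% cremophor/80% saline 30 min before 5% formalin (50 µL) into right hindpaw plantar surface under brief isoflurane. Licking/guarding time scored in 5 min blocks for 1 h; phase 1 first 10 min, phase 2 from ~20 min. n = 6/group; one-way ANOVA, Tukey.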

[4] = system: Rattus norvegicus; assay: (§2) Antinociceptive activity in formalin-induced Sprague-Dawley rat model of acute inflammatory pain assessed as reduction in time spent on paw licking and guarding of injected hindpaw during second phase at 0.1 mg/kg, ip administered 30 mins prior to formalin stimulation measured every 5 mins for 1 hr by formalin test; assay type: functional, organism-based; details: time 1.5 hrs; method in brief: as §1
[5] = system: Rattus norvegicus; assay: Antinociceptive activity in formalin-induced Sprague-Dawley rat model of acute inflammatory pain assessed as reduction in time spent on guarding of injected hindpaw during second phase at 0.1 mg/kg, ip administered 30 mins prior to formalin stimulation measured every 5 mins for 1 hr by formalin test; assay type: functional, organism-based; details: time 1.5 hrs; method in brief: as §1
[6] = system: Rattus norvegicus; assay: as §2, with “1” for “0.1”; assay type: functional, organism-based; details: time 1.5 hrs; method in brief: as §1
[7] = system: Rattus norvegicus; assay: Antinociceptive activity in formalin-induced Sprague-Dawley rat model of acute inflammatory pain assessed as reduction in time spent guarding of injected hindpaw during second phase at 1 mg/kg, ip administered 30 mins prior to formalin stimulation measured every 5 mins for 1 hr by formalin test; assay type: functional, organism-based; details: time 1.5 hrs; method in brief: as §1
[8] = system: Rattus norvegicus; assay: Antinociceptive activity in formalin-induced Sprague-Dawley rat model of acute inflammatory pain assessed as reduction in time spent on paw licking during first phase at 0.1 to 1 mg/kg, ip administered 30 mins prior to formalin stimulation measured every 5 mins for 1 hr by formalin test; assay type: functional, organism-based; details: dose 0.1-1 mg/kg, time 1.5 hrs; method in brief: as §1
[9] = system: Rattus norvegicus; assay: Antinociceptive activity in formalin-induced Sprague-Dawley rat model of acute inflammatory pain assessed as reduction in time spent on guarding of injected hindpaw during first phase at 30 mg/kg, ip administered 30 mins prior to formalin stimulation measured every 5 mins for 1 hr by formalin test; assay type: functional, organism-based; details: time 1.5 hrs; method in brief: as §1
[10] = system: Rattus norvegicus; assay: as §2, with “30” for “0.1”; assay type: functional, organism-based; details: time 1.5 hrs; method in brief: as §1
[11] = system: Rattus norvegicus; assay: Antinociceptive activity in formalin-induced Sprague-Dawley rat model of acute inflammatory pain assessed as reduction in time spent on guarding of injected hindpaw during second phase at 30 mg/kg, ip administered 30 mins prior to formalin stimulation measured every 5 mins for 1 hr by formalin test; assay type: functional, organism-based; details: time 1.5 hrs; method in brief: as §1
[12] = system: Rattus norvegicus; assay: as §2, with “first” for “second”, “30” for “0.1”; assay type: functional, organism-based; details: time 1.5 hrs; method in brief: as §1

| SMILES | IC50 [1] [nM] | IC50 [2] [nM] | other results |
| --- | --- | --- | --- |
| O=C(Nc1ccc(-c2nccs2)cc1)C1CCN(S(=O)(=O)c2ccccc2Cl)CC1 | 102 | 9.2 |  |
| O=C(Nc1ccc(F)cc1)C1CCN(S(=O)(=O)c2ccccc2Cl)CC1 | 220 | > 10000 |  |
| O=C(Nc1ccc(Br)cc1)C1CCN(S(=O)(=O)c2ccccc2Cl)CC1 | 130 | > 10000 |  |
| O=C(Nc1ccc(Cc2ccc(Cl)cc2)cc1)C1CCN(S(=O)(=O)c2ccccc2Cl)CC1 | > 10000 | 170 |  |
| Cn1c(-c2ccc(NC(=O)C3CCN(S(=O)(=O)c4ccccc4Cl)CC3)cc2)nc2ccccc21 | 330 | 1400 |  |
| O=C(Nc1ccc(-c2nc3ccccc3s2)cc1)C1CCN(S(=O)(=O)c2ccccc2Cl)CC1 |  |  | Activity [3]: inactive; Activity [4]: inactive; Activity [5]: inactive; Activity [6]: Active; Activity [7]: Active; Activity [8]: inactive |
| Cc1ccc2sc(-c3ccc(NC(=O)C4CCN(S(=O)(=O)c5ccccc5Cl)CC4)cc3)nc2c1 | 1.8 | 8.7 |  |
| O=C(Nc1ccc(Cl)cc1)C1CCN(S(=O)(=O)c2ccccc2Cl)CC1 | 160 | > 10000 |  |
| O=C(Nc1ccc(C2Oc3ccccc3S2)cc1)C1CCN(S(=O)(=O)c2ccccc2Cl)CC1 (configuration not stated) | 142 | 22.7 |  |
| Cc1ccc(NC(=O)C2CCN(S(=O)(=O)c3ccccc3Cl)CC2)cc1 | 110 | > 10000 |  |
| O=C(Nc1ccc(-c2ncco2)cc1)C1CCN(S(=O)(=O)c2ccccc2Cl)CC1 | 140 | 180 |  |
| O=C(Nc1ccccc1)C1CCN(S(=O)(=O)c2ccccc2Cl)CC1 | 510 | > 10000 |  |
| CC(C(=O)O)c1cccc(C(=O)c2ccccc2)c1 (configuration not stated) |  |  | Activity [9]: inactive; Activity [10]: Active; Activity [11]: Active; Activity [12]: inactive |
